Experimental findings from ChEMBL document CHEMBL2029266, “Discovery and evaluation of selective N-type calcium channel blockers: 6-unsubstituted-1,4-dihydropyridine-5-carboxylic acid derivatives” (Bioorg Med Chem Lett, 2012) are described below.

Data set [1] concerns the target Voltage-dependent N-type calcium channel subunit alpha-1B (Homo sapiens, UniProt Q00975). The experiment in a line: Inhibition of N-type voltage-dependent calcium channel CaV2.2 in human IMR32 cells assessed as inhibition of KCl-induced increase in intracellular calcium concentration preincubated for 4 to 5 mins before KCl challenge. Format: cell-based, IMR-32. Summed up: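 IMR-32 cells on poly-L-lysine/collagen dishes, differentiated with 1 mM dibutyl-cAMP and 2.5 µM bromodeoxyuridine for 10–14 days. Loaded with 2.5 µM fura-2/AM, 37 °C, 30 min. HEPES recording medium with 1 µM nifedipine throughout. Calcium rise evoked by 60 mM KCl for 6 s, repeated every 5 min. Compound at 0.1, 1 or 10 µM; IC50 from ≥2 independent experiments.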

The target of data set [2] is L-type voltage-dependent calcium channel (Rattus norvegicus, UniProt P22002+P27732+Q02485). The data set can be described thus: (§1) Inhibition of L-type voltage-dependent calcium channel in Sprague-Dawley rat aorta at 10 uM by Magnus method. Particulars: Sprague-Dawley, isolated rat aorta. The class given is tissue-based. Summed up:
(§2)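 Rat aortic ring in organ bath, Tyrode's solution pH 7.4, 37 °C, 95% O2/5% CO2. Equilibrated 1 h at 2 g resting tension. Then exposed to high-K+ Tyrode (50 mM KCl replacing NaCl) and to normal Tyrode, 45 min each. Activity reported as inhibition or IC50.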

Data set [3] deals with T1, Voltage-gated L-type calcium channel (Rattus norvegicus, UniProt P22002+Q02485+P27732). The data set can be described thus: Inhibition of L-type voltage-dependent calcium channel in Sprague-Dawley rat aorta by Magnus method. Format: tissue-based. The method in brief:
as §2

The test system of data set [4] is Rattus norvegicus. The experiment in a line: Analgesic activity in Sprague-Dawley rat assessed as inhibition of formalin-induced pain at 100 mg/kg, po. The class given is functional. The method in brief:
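Formalin injected into the rat footpad; phase II pain responses scored after oral dosing. Read-out is % inhibition relative to the control group, n = 3 animals at this dose.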

Data set [5] has as its target T1, Voltage-gated L-type calcium channel. The description is as §1. Format: tissue-based. To be noted: 10 µM. The method in brief:
as §2

The subject of data set [6] is Rattus norvegicus. The data set can be described thus: Analgesic activity in Sprague-Dawley rat assessed as inhibition of formalin-induced pain at 3 mg/kg, po. The class given is functional. The method in brief:
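Rats received formalin by footpad injection, and phase II pain responses were scored. Compound given orally. Inhibition is expressed as % versus the control group, n = 5.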

Voltage-dependent N-type calcium channel subunit alpha-1B, sequence (Q00975 whole entry): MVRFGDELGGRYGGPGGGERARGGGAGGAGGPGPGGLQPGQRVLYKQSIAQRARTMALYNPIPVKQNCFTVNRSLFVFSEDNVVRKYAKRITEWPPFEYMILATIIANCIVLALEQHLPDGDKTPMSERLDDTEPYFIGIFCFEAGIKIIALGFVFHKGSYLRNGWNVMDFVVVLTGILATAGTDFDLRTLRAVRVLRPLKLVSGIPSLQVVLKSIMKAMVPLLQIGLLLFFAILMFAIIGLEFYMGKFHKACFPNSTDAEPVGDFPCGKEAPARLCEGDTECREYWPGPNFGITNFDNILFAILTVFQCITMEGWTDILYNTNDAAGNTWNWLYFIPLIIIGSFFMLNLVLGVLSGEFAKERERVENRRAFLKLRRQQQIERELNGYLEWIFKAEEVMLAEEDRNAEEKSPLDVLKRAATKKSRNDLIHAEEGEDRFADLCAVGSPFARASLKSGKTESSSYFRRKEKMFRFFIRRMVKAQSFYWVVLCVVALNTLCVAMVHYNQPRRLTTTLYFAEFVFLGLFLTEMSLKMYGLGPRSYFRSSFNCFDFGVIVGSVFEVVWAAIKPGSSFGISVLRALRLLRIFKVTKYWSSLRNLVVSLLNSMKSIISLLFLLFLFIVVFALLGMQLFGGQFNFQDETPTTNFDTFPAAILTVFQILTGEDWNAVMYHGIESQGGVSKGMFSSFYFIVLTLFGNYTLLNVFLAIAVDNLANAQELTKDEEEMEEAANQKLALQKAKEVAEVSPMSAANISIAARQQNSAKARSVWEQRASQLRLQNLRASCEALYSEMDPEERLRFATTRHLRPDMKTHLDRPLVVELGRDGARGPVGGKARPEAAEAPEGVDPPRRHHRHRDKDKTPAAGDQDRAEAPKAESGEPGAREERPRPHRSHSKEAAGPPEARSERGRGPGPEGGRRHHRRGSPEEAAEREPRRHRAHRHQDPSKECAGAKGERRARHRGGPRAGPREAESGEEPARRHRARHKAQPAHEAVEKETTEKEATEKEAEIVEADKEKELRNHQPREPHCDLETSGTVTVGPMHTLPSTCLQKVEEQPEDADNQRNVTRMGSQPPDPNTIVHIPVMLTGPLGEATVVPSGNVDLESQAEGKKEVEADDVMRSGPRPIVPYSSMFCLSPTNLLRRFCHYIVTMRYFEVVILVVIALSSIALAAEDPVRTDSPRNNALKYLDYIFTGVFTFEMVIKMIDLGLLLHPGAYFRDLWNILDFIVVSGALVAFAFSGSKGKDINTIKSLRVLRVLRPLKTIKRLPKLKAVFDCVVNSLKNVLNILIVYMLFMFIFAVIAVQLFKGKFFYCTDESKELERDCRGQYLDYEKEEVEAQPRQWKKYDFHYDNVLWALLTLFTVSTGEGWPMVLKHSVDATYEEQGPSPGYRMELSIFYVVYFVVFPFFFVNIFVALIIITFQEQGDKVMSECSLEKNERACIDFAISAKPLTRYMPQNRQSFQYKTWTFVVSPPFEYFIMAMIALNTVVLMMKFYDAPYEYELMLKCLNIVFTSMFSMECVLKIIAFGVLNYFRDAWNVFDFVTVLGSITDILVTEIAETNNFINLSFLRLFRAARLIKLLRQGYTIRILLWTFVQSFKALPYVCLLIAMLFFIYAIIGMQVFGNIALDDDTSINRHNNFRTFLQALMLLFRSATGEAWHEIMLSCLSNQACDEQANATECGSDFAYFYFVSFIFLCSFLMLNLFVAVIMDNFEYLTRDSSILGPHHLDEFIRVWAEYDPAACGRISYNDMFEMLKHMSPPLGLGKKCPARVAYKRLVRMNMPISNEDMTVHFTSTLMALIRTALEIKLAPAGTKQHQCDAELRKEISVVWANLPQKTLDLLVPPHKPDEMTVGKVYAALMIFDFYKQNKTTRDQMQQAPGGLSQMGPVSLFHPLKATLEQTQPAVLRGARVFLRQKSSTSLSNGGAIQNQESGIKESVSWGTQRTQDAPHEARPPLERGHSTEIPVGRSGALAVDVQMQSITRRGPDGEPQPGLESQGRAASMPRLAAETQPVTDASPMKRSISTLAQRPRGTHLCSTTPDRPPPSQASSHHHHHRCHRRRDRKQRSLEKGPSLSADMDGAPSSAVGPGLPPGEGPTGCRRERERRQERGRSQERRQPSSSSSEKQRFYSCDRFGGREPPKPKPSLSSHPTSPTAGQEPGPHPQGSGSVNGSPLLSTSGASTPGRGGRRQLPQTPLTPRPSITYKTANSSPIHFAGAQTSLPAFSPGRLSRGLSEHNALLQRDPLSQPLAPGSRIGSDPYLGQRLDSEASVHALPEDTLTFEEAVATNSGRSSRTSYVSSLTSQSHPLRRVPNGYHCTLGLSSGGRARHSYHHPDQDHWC

The IC50 is the concentration that gives 50% inhibition. The inhibition is the drop in the measured response relative to a control, in per cent. As to `O=C(O)C1=CNC=C(C(=O)OC/C=C/c2ccccc2)C1c1ccc(Cl)c(Cl)c1` (centres undefined), in data set [1], the IC50 was 750 nM. Moreover, the inhibition at 10 µM in data set [2] was 41%.
Taken in the same sequence, the figures for `O=C(O)C1=CNC=C(C(=O)OC/C=C/c2ccccc2)C1c1cccc(C(F)(F)F)c1` (centres undefined) were 1200 nM and 40%.
Taken in the same sequence, the figures for `COc1c(Cl)cc(C2C(C(=O)O)=CNC(C(OC)OC)=C2C(=O)OC/C=C/c2ccccc2)cc1Cl` (centres undefined) were 1200 nM and 20%.
Consider `COc1ccc(C2C(C(=O)O)=CNC(C(OC)OC)=C2C(=O)OC/C=C/c2ccccc2)cc1Cl` (centres undefined), for which the IC50 in data set [1] stood at 1500 nM. Moreover, in data set [2], the inhibition at 10 µM is 26%.
As for `COC(OC)C1=C(C(=O)OC/C=C/c2ccccc2)C(c2cc(Cl)cc(Cl)c2)C(C(=O)O)=CN1` (centres undefined), in data set [1], the IC50 was found to be 1000 nM. Further, in data set [2], the inhibition at 10 µM turned out to be 4%.
Taken in the same sequence, the figures for `O=C(O)C1=CNC=C(C(=O)OC/C=C/c2ccccc2)C1c1ccc(Cl)cc1` (centres undefined) were 1200 nM and 16%.
For the compound `COC(OC)C1=C(C(=O)OC/C=C/c2ccccc2)C(c2cccc(Cl)c2)C(C(=O)O)=C(C)N1` (centres undefined), the half-inhibitory concentration (IC50) in data set [1] was found to be 3000 nM.
For the compound `O=C(O)C1=CNC=C(C(=O)OC/C=C/c2ccccc2)C1c1cccc(Cl)c1` (centres undefined), the IC50 stood at 1600 nM in data set [1] and 9.1 µM in data set [3].
In general, inhibition in vivo refers to the change of the read-out against control, counted positive when it falls. Consider `NCC1(CC(=O)O)CCCCC1` [GABAPENTIN], for which, in the data set with Rattus norvegicus [4], the inhibition in vivo at 100 mg/kg is 33%.
In the case of `COC(OC)C1=C(C(=O)OC/C=C/c2ccccc2)C(c2ccc(Cl)c(Cl)c2)C(C(=O)O)=CN1` (centres undefined), the IC50 in data set [1] came to 520 nM. The inhibition at 10 µM in data set [2] came out at 31%.
As to `COC(OC)C1=C(C(=O)OC/C=C/c2ccccc2)C(c2cccc(Cl)c2)C(C(=O)O)=CN1` (centres undefined), the IC50 in data set [1] is 1100 nM. Moreover, the inhibition at 10 µM in data set [2] turned out to be 44%.
With `COc1c(Cl)cc(C2C(C(=O)O)=CNC=C2C(=O)OC/C=C/c2ccccc2)cc1Cl` (stereo in doubt; (-)-3f), the IC50 in data set [1] is 840 nM. Further, in data set [5], the “inhibition (INH)” value is given as 28%.
With `COc1c(Cl)cc(C2C(C(=O)O)=CNC=C2C(=O)OC/C=C/c2ccccc2)cc1Cl` (single isomer, unassigned; (+)), the half-maximal inhibitory concentration (IC50) was found to be 720 nM in data set [1] and 44 µM in data set [3]. In addition, in data set [5], the “inhibition (INH)” value is given as 6.5%. Moreover, the inhibition in vivo at 3 mg/kg with Rattus norvegicus [6] was 35%.
With `COc1ccc(C2C(C(=O)O)=CNC=C2C(=O)OC/C=C/c2ccccc2)cc1Cl` (centres undefined), the IC50 in data set [1] stood at 1300 nM. Moreover, the inhibition at 10 µM in data set [2] was 15%.
As for `COc1c(Cl)cc(C2C(C(=O)O)=CNC=C2C(=O)OC/C=C/c2ccccc2)cc1Cl` (stereo in doubt; 3f), the IC50 in data set [1] turned out to be 580 nM. Further, the “inhibition (INH)” value in data set [5] turned out to be 19%.
As to `COC(OC)C1=C(C(=O)OC/C=C/c2ccccc2)C(c2cccc(C(F)(F)F)c2)C(C(=O)O)=CN1` (centres undefined), in data set [1], the IC50 is 1100 nM. For the same compound, the inhibition at 10 µM in data set [2] worked out at 17%.
In the same order, the values of `COC(OC)C1=C(C(=O)OC/C=C/c2ccccc2)C(c2ccc(Cl)cc2)C(C(=O)O)=CN1` (centres undefined) are 1100 nM and 7.9%.
